Measured values taken from ChEMBL document CHEMBL4007396, “New diphenylmethane derivatives as peroxisome proliferator-activated receptor alpha/gamma dual agonists endowed with anti-proliferative effects and mitochondrial activity” (Eur J Med Chem, 2017).
The source made the active and inactive calls. The calls are words filed in the database; no cut-off is given here.

Tests used:
[1] = biological target: T1, Bile acid receptor (Homo sapiens) (UniProt Q96RI1); assay: Agonist activity at GAL4-fused human FXR LBD expressed in human HepG2 cells up to 2 uM after 20 hrs by luciferase reporter gene assay; format: cell-based
T1 sequence (whole entry): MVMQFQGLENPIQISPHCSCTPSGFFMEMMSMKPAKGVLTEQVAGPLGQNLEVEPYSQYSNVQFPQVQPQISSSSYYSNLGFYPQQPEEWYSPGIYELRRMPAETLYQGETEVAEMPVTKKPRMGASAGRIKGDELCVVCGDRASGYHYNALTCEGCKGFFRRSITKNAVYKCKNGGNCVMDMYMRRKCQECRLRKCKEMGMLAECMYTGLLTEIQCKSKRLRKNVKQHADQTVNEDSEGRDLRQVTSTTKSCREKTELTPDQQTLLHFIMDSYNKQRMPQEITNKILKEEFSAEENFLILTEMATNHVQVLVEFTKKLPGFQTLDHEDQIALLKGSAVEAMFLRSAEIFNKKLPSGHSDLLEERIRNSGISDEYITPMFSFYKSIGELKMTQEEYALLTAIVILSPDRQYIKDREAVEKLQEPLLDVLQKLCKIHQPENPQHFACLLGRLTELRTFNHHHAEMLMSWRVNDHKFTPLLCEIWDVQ
Outline: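 HepG2 in MEM/10% FBS, calcium-phosphate co-transfection 24 h after seeding with GAL4-FXR-LBD (30 ng), pGAL5TKpGL3 luciferase reporter (100 ng) and pCMVβgal (250 ng); 4 h later, 20 h ligand exposure in triplicate. Luciferase normalized to β-galactosidase (ONPG); efficacy as % of maximal fold induction of chenodeoxycholic acid reference; tested up to 2 μM.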

[2] = biological target: T2, Peroxisome proliferator-activated receptor alpha (Homo sapiens, UniProt Q07869); assay: Transactivation of GAL4-fused human PPARalpa LBD expressed in human HepG2 cells after 20 hrs by luciferase reporter gene assay; format: cell-based
T2 sequence (Q07869 whole entry): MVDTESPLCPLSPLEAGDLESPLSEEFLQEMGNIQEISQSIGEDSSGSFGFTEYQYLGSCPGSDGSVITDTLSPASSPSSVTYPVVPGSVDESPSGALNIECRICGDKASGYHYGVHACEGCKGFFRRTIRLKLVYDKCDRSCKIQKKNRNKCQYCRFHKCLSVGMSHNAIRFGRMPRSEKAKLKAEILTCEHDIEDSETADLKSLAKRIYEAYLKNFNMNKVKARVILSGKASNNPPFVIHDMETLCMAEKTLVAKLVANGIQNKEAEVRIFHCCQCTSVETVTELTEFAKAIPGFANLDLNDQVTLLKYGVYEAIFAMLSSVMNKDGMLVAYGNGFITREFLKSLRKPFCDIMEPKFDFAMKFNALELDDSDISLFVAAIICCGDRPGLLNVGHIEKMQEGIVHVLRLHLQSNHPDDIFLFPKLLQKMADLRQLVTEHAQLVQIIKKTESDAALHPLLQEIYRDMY

[3] = biological target: T3, Peroxisome proliferator-activated receptor gamma (Homo sapiens, UniProt P37231); assay: Transactivation of GAL4-fused human PPARgamma LBD expressed in human HepG2 cells after 20 hrs by luciferase reporter gene assay; format: cell-based
T3 sequence (P37231 whole entry): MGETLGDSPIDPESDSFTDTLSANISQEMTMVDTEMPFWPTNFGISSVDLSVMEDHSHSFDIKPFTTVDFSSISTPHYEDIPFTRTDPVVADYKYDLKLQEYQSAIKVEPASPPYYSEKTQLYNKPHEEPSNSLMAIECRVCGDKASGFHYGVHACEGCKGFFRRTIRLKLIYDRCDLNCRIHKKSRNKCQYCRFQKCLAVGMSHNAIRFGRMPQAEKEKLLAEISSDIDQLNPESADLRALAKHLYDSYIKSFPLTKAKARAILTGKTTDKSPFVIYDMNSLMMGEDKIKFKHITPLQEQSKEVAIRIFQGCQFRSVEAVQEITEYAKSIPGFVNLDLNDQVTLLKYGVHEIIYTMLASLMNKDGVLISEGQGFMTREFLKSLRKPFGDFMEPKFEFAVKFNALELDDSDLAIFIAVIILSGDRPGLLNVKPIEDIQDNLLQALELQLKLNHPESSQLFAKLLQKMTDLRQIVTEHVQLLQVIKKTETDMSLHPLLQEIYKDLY

[4] = test system: HepG2; assay: Cytotoxicity against human HepG2 cells at >2 uM; format: cell-based
[5] = biological target: T2, Peroxisome proliferator-activated receptor alpha; assay: Binding affinity to PPARalpha (unknown origin) assessed as thermodynamic dissociation constant by SPR assay
[6] = biological target: T4, Peroxisome proliferator-activated receptor delta (Homo sapiens, UniProt Q03181); assay: Binding affinity to PPARdelta (unknown origin) assessed as thermodynamic dissociation constant by SPR assay; settings: read-out: Kd
T4 sequence (Q03181 whole entry): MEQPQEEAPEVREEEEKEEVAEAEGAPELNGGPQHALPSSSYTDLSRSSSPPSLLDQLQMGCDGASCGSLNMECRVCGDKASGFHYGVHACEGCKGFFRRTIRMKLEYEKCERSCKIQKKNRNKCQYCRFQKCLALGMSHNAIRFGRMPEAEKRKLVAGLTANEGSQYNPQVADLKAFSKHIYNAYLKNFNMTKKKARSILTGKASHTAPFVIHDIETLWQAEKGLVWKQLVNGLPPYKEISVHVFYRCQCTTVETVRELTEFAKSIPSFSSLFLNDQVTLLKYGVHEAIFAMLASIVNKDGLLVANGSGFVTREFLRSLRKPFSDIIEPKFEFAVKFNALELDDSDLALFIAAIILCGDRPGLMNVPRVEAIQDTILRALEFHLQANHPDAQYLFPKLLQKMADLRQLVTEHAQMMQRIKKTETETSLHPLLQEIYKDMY

[7] = biological target: T3, Peroxisome proliferator-activated receptor gamma; assay: Binding affinity to PPARgamma (unknown origin) assessed as kinetic dissociation constant by SPR assay
[8] = biological target: T2, Peroxisome proliferator-activated receptor alpha; assay: Binding affinity to PPARalpha (unknown origin) assessed as kinetic dissociation constant by SPR assay
[9] = biological target: T4, Peroxisome proliferator-activated receptor delta; assay: Binding affinity to PPARdelta (unknown origin) assessed as kinetic dissociation constant by SPR assay
[10] = biological target: T4, Peroxisome proliferator-activated receptor delta; assay: Transactivation of GAL4-fused human PPARdelta LBD expressed in human HepG2 cells after 20 hrs by luciferase reporter gene assay; format: cell-based
Outline: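 HepG2 cells seeded 10⁵/well, transfected after 24 h by calcium phosphate with GAL4-PPARδ-LBD (30 ng), pGAL5TKpGL3 luciferase reporter (100 ng) and pCMVβgal (250 ng); 4 h later treated 20 h in triplicate with ligands up to 2 μM. Luciferase in cell extracts normalised to β-galactosidase (ONPG); efficacy as % of maximal fold induction of reference agonist L-165,041; experiments repeated at least twice.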

[11] = biological target: T3, Peroxisome proliferator-activated receptor gamma; assay: Binding affinity to PPARgamma (unknown origin) assessed as thermodynamic dissociation constant by SPR assay
[12] = test system: HT-29; assay: Growth inhibition of human HT-29 cells assessed as cell vitality up to 10 uM up to 72 hrs by hemocytometry relative to control; format: functional; design: scale not given: the % may be the effect or the level left
Outline: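 Exponentially growing HT-29 colon adenocarcinoma cells (D-MEM, 10% FBS, 37 °C, 5% CO2) exposed to vehicle (DMSO, final <0.1%) or 1, 5 and 10 μM compound in 10% FBS medium for 24, 48 and 72 hs; cells washed, trypsinized and counted by Bürker hemocytometer, three counts per well. Viability relative to vehicle; mean ± SD of three independent experiments in duplicate.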

[13] = biological target: T5, Peroxisome proliferator-activated receptor gamma (Homo sapiens) (UniProt P37231); assay: Agonist activity at PPARgamma in human HT-29 cells harboring APC mutant assessed as inhibition of Wnt/beta-catenin signaling pathway by measuring decrease in c-Myc level at 10 uM treated for 24 hrs by Western blot method; format: cell-based
T5 sequence (whole entry): T3 sequence (P37231 whole entry)
Outline: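 RIPA lysates, 80 μg protein immunoblotted for c-Myc with β-actin loading control; c-Myc/β-actin densitometry, mean ± SD of at least three independent experiments.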

[14] = biological target: T6, Peroxisome proliferator-activated receptor alpha (Homo sapiens) (UniProt Q07869); assay: Agonist activity at PPARalpha in human HepG2 cells assessed as increase in CPT1 protein expression level at 1 uM after 48 hrs by Western blot method; format: cell-based
T6 sequence (whole entry): T2 sequence (Q07869 whole entry)
Outline: (§1)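 HepG2 serum-depleted 24 h, then treated 48 h with 1 μM compound (Wy-14,643 at 50 μM as reference). Nitrocellulose immunoblots probed for CAC, CPT1 or PPARα with β-actin loading control, chemiluminescent detection; band densitometry expressed as fold change versus untreated cells; three independent experiments.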

[15] = biological target: T6, Peroxisome proliferator-activated receptor alpha (Homo sapiens); assay: Agonist activity at PPARalpha assessed as induction of positive regulatory loop based receptor transcriptional activation by measuring upregulation of PPARalpha protein expression level in human HepG2 cells at 1 uM after 48 hrs by Western blot method; format: cell-based; outline: as §1
[16] = biological target: T6, Peroxisome proliferator-activated receptor alpha (Homo sapiens); assay: Agonist activity at PPARalpha assessed as induction of positive regulatory loop based receptor transcriptional activation by measuring upregulation of PPARalpha mRNA level in human HepG2 cells at 1 uM after 24 hrs by RT-PCR method; format: cell-based
Outline: (§2)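 Serum-free HepG2 exposed 24 h to 1 μM test agent (Wy-14,643 reference at 50 μM). RNA extracted from 1x10⁶ cells; TaqMan real-time RT-PCR for CAC, CPT1 or PPARα, normalized to β-actin. Mean ± SD of three independent duplicate experiments; one-way ANOVA with Bonferroni test.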

[17] = test system: HEK-293T; assay: Effect on p21waf1/cip1 protein expression in HEK293T cells at 10 uM after 48 hrs by Western blot method; format: cell-based; settings: human
Outline: (§3)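 HT-29 or HEK293T cells in DMEM/10% FBS treated 48 h with 10 μM compound (DMSO vehicle, final below 0.1%). RIPA lysates (with protease inhibitors), 80 μg protein per lane immunoblotted for p21waf1/cip1 with β-actin loading control; densitometric p21/β-actin ratio, mean ± SD of at least three independent experiments.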

[18] = biological target: T6, Peroxisome proliferator-activated receptor alpha (Homo sapiens); assay: Agonist activity at PPARalpha in human HepG2 cells assessed as increase in CAC protein expression level at 1 uM after 48 hrs by Western blot method; format: cell-based; outline: as §1
[19] = biological target: T5, Peroxisome proliferator-activated receptor gamma (Homo sapiens); assay: Agonist activity at PPARgamma in human HT-29 cells assessed as upregulation of p21waf1/cip1 protein expression at 10 uM after 48 hrs by Western blot method; format: cell-based; outline: as §3
[20] = biological target: T6, Peroxisome proliferator-activated receptor alpha (Homo sapiens); assay: Agonist activity at PPARalpha in human HepG2 cells assessed as increase in mitochondrial mass at 1 uM by CellLight Mitochondria-GFP staining based fluorescent microscopic method relative to control; format: cell-based
Outline: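 Serum-free HepG2 at 60% confluence transduced with Mitochondria-GFP BacMam 2.0 (50 particles/cell) and given 1 μM compound or 50 μM Wy-14,643 for 24 h. Imaged at 20x with GFP filters (ex 485/em 535 nm); separately, SDS/Tris pH 7.5 lysates read at ex 475, em 500-550 nm. Mean ± SD of three experiments, ANOVA/Bonferroni.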

[21] = biological target: T6, Peroxisome proliferator-activated receptor alpha (Homo sapiens); assay: Agonist activity at PPARalpha in human HepG2 cells assessed as increase in CAC mRNA level at 1 uM after 24 hrs by RT-PCR method; format: cell-based; outline: as §2
[22] = biological target: T6, Peroxisome proliferator-activated receptor alpha (Homo sapiens); assay: Agonist activity at PPARalpha in human HepG2 cells assessed as increase in CPT1 mRNA level at 1 uM after 24 hrs by RT-PCR method; format: cell-based; outline: as §2

CC(Oc1ccc(Cc2ccc(OCc3coc(-c4ccccc4)n3)cc2)cc1)C(=O)O (configuration not stated) was tested, and the Activity [1] was “inactive”, the EC50 [2] was 39 nM and the EC50 [3] was 290 nM. For the same molecule, the Activity [4] was “Toxic”.
With CCC(CC)(c1ccc(OCc2nc(-c3ccccc3)oc2C)cc1)c1ccc(OC(C)C(=O)O)cc1 (configuration not stated) the Activity [1] was “inactive” and the Activity [4] was “Toxic”.
In the case of CCC(CC)(c1ccc(OCc2coc(-c3ccccc3)n2)cc1)c1ccc(OC(C)C(=O)O)cc1 (configuration not stated), the Activity [1] is reported as “inactive” and the Activity [4] is reported as “Toxic”.
With CCCc1c(OCCCOc2ccc(OCC(=O)O)cc2)ccc(C(C)=O)c1O the Kd [5] was “Not Active”, the Kd [6] was 76.4 nM and the Kd [7] was “Not Active”. The Kd [8] was “Not Active”, the Kd [9] was 0.43 s⁻¹ and the EC50 [10] was 20 nM. For the same molecule, the Kd [11] was “Not Active”.
CCC(CC)(c1ccc(OCc2nc(-c3c(Cl)cccc3Cl)oc2C)cc1)c1ccc(OC(C)C(=O)O)cc1 (configuration not stated) was tested, and the Activity [1] was “inactive” and the Activity [4] was “Toxic”.
For CCC(CC)(c1ccc(OCc2coc(-c3c(Cl)cccc3Cl)n2)cc1)c1ccc(OC(C)C(=O)O)cc1 (configuration not stated), the Activity [1] was “inactive” and the Activity [4] was “Toxic”.
CN(CCOc1ccc(CC2SC(=O)NC2=O)cc1)c1ccccn1 (configuration not stated) [ROSIGLITAZONE] was tested, and the Kd [5] was “Not Active”, the Kd [8] was “Not Active” and the Activity [12] was 65%.
In the case of Cc1oc(-c2ccccc2)nc1COc1ccc(Cc2ccc(OC(C)C(=O)O)cc2)cc1 (configuration not stated), the Activity [13] is reported as “Active”, the Activity [1] is reported as “inactive” and the Activity [14] is reported as “Active”. For the same molecule, the Activity [15] was “Active”, the EC50 [2] was 100 nM and the Activity [16] was “Active”. The Activity [17] was “Non-Toxic”, the Activity [18] was “Active” and the EC50 [3] was 290 nM. The Activity [12] was 70%, the Activity [19] was “Active” and the Activity [20] was 30%. For the same molecule, the Activity [4] was “Toxic”, the Activity [21] was “Active” and the Activity [22] was “Active”.
